Assay results taken from ChEMBL document CHEMBL2331115, “Development of silicon-containing bis-phenol derivatives as androgen receptor antagonists: selectivity switching by C/Si exchange” (Bioorg Med Chem, 2013).
Active and inactive are the calls of the source. No cut-off for these calls is given here.

Experiments:
[1] = molecular target: T1, Vitamin D3 receptor (Homo sapiens) (UniProt P11473); assay: Agonist activity at CMX-GAL4 tagged human VDR expressed in HEK293 cells assessed as increase in transcriptional activity by luciferase reporter gene assay; format: cell-based
T1 sequence (whole entry): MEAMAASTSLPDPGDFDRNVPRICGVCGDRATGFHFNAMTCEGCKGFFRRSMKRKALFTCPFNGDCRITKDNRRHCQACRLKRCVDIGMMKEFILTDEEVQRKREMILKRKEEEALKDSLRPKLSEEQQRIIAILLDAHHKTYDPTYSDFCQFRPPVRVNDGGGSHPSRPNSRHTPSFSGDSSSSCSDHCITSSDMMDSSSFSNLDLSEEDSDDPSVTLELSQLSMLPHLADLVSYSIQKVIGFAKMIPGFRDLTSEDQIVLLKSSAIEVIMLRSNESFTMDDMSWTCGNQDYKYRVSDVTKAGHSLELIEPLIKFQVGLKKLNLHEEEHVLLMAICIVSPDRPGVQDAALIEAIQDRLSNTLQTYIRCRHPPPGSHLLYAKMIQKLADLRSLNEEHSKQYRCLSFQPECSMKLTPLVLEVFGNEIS
How it was run: (§1)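 GAL4-hVDR ligand-binding fusion (CMX-GAL4 N-hVDR, 15 ng/well) cotransfected by calcium phosphate into HEK293 cells with TK-MH100x4-Luc reporter (50 ng) and β-galactosidase plasmid (10 ng). Cells grown in DMEM with 5% FBS, 37 °C, 5% CO2. Compound added 22 h post-transfection and cells harvested 16–20 h later. Luciferase normalized to β-galactosidase, means of triplicates. PC50 is the concentration giving 50% of the positive-control response.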

Androgen receptor = molecular target: T2, Androgen receptor (Homo sapiens, UniProt P10275); assay: Antagonist activity at human androgen receptor expressed in HEK293 cells assessed as inhibition of transcriptional activity by luciferase and beta-galactosidase reporter gene assay; format: cell-based
T2 sequence (P10275 whole entry): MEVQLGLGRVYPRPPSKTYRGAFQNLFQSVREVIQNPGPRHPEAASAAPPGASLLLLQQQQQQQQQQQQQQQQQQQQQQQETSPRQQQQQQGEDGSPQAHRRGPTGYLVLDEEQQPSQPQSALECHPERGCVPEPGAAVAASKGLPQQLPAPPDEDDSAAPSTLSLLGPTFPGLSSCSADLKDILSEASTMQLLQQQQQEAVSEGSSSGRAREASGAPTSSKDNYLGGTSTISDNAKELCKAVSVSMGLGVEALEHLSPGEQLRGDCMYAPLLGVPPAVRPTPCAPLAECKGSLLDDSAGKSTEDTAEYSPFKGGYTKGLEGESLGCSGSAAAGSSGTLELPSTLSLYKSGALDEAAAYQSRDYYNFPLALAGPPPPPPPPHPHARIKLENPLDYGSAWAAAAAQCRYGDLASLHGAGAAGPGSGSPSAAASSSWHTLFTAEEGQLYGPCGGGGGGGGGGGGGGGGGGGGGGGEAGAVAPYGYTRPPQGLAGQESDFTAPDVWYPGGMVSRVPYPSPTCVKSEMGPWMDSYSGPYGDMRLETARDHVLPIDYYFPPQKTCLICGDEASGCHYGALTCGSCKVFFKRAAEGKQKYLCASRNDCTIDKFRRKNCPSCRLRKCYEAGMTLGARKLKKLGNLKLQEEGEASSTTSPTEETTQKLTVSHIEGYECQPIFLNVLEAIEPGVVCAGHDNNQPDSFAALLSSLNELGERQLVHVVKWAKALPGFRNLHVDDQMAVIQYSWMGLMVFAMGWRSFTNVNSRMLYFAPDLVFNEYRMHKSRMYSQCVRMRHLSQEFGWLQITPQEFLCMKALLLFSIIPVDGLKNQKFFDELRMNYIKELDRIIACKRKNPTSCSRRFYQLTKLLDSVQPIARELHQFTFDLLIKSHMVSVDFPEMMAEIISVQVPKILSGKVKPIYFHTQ

Homo sapiens = species: Homo sapiens; assay: Selectivity index, ratio of agonist PC50 for CMX-GAL4 tagged human VDR to antagonist IC50 for human androgen receptor
How it was run: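 Ratio of VDR PC50 to AR IC50. VDR PC50 comes from the GAL4-hVDR luciferase assay in HEK293 cells (50% of positive-control activity). AR IC50 is inhibition of hAR/ARE-luciferase transcription in HEK293 cells under testosterone, both β-galactosidase-normalized, means of three experiments.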

Vitamin D3 receptor = molecular target: T3, Vitamin D3 receptor (Homo sapiens, UniProt P11473); assay: Agonist activity at VDR (unknown origin) by reporter gene assay; how it was run: as §1
T3 sequence (P11473 whole entry): T1 sequence (whole entry)

[2] = molecular target: T4, Androgen receptor (Homo sapiens) (UniProt P10275); assay: Agonist activity at human androgen receptor expressed in HEK293 cells assessed as increase in transcriptional activity in presence of 0.3 nM testosterone by luciferase and beta-galactosidase reporter gene assay; format: cell-based
T4 sequence (whole entry): T2 sequence (P10275 whole entry)
How it was run: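 HEK293 cells in DMEM with 5% FBS, calcium-phosphate cotransfected with pSG5-hAR (33 ng/well), ARE-tlc-Luc reporter (33 ng) and β-galactosidase plasmid (10 ng). Compounds added 22 h after transfection, with 0.3 nM testosterone present. Harvested about 16–20 h later. Luciferase read and normalized to β-galactosidase, means of triplicates.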

HL-60 = assay: Induction of monocytic cell differentiation in human HL60 cells
LNCaP = assay: Growth inhibition of human LNCAP cells
[3] = molecular target: Androgen receptor (Mus musculus) (UniProt P19091); assay: Potency index, ratio of IC50 for hydroxyflutamide to IC50 for compound against androgen receptor in androgen-dependent mouse SC3 cells assessed as inhibition of testosterone-induced cell growth after 3 days; format: cell-based; conditions: SC-3
How it was run: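 SC-3 cells cultured 3 days at 37 °C, 5% CO2 in MEM-Alpha with 2% FBS and 10 nM testosterone, with or without compound. Cell number with testosterone alone set as 100%. IC50 is the concentration halving the testosterone-induced increase in cells, means of three experiments. Index is the reference antagonist IC50 divided by the compound IC50.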

[4] = molecular target: Androgen receptor (Mus musculus) (UniProt P19091); assay: Agonist activity at androgen receptor in androgen-dependent mouse SC3 cells assessed as stimulation of cell growth after 3 days; format: cell-based; conditions: SC-3
How it was run: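 Androgen-dependent mouse Shionogi carcinoma SC-3 cells grown 3 days at 37 °C, 5% CO2 in MEM-Alpha with 2% FBS plus test compound. Growth promotion scored by cell count.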

Chain of Androgen receptor (Mus musculus) (P19091 whole entry): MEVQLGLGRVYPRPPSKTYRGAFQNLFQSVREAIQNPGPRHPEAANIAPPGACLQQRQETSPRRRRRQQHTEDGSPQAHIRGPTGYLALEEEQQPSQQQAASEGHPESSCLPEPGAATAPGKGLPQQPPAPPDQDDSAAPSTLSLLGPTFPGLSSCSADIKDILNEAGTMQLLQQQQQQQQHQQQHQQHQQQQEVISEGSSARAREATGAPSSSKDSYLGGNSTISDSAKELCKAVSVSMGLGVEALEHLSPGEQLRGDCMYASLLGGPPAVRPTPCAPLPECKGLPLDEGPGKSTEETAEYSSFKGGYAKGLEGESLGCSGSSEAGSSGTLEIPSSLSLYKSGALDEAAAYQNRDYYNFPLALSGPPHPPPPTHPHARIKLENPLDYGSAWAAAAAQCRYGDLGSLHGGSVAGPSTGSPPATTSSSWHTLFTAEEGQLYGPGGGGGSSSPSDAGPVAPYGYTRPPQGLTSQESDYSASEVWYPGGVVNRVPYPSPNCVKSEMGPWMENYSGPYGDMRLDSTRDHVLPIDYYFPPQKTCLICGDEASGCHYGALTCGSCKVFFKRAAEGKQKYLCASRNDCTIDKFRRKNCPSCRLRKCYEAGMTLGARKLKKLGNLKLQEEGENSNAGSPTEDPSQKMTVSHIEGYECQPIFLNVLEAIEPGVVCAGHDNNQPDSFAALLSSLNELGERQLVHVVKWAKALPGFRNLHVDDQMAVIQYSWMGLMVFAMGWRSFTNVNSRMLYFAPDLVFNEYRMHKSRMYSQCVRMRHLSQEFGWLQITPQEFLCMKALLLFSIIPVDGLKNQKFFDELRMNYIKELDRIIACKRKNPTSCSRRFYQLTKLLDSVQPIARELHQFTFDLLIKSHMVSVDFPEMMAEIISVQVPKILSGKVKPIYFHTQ

Row | Structure (SMILES) | PC50 [1] | IC50 (Androgen receptor) | Selectivity Index (Homo sapiens) | EC50 (Vitamin D3 receptor) | Activity [2] | EC50 (HL-60) | EC50 (LNCaP) | Ratio IC50 [3] | Activity [4]
1 | CC[Si](CC)(c1ccc(OC[C@@H](O)CO)c(C)c1)c1ccc(OC[C@@H](O)C(C)(C)C)c(C)c1 | 2.2 µM | 8.3 µM | 0.27 | – | – | – | – | – | –
2 | CC[Si](CC)(c1ccc(OCC(=O)C(C)(C)C)c(C)c1)c1ccc(OC[C@@H](O)CO)c(C)c1 | 2 µM | > 10 µM | – | – | – | – | – | – | –
3 | CCC(CC)(c1ccc(OCC(=O)C(C)(C)C)c(C)c1)c1ccc(OCC(=O)C(C)(C)C)c(C)c1 | 4.6 µM | > 10 µM | < 0.46 | 0.04 µM | inactive | 0.03 µM | 0.02 µM | – | –
4 | CC[Si](CC)(c1ccc(OC[C@H](O)CO)c(C)c1)c1ccc(OC[C@@H](O)C(C)(C)C)c(C)c1 | > 10 µM | 7.4 µM | > 1.4 | – | – | – | – | 20 | inactive
5 | CC[Si](CC)(c1ccc(OCC(=O)C(C)(C)C)c(C)c1)c1ccc(OCC2CO2)c(C)c1 (racemic) | 4.8 µM | > 10 µM | 0.48 | – | inactive | – | – | – | –
6 | CC[Si](CC)(c1ccc(NC[C@H](O)CO)c(C)c1)c1ccc(OCC(=O)C(C)(C)C)c(C)c1 | 2.5 µM | > 10 µM | – | – | – | – | – | – | –
7 | CC[Si](CC)(c1ccc(OC[C@@H](O)CO)c(C)c1)c1ccc(OC[C@H](O)C(C)(C)C)c(C)c1 (mixture of isomers) | 0.81 µM | 5.8 µM | 0.14 | – | – | – | – | – | –
8 | CC[Si](CC)(c1ccc(OCC(O)CO)c(C)c1)c1ccc(OCC(O)C(C)(C)C)c(C)c1 (mixture of isomers) | 0.92 µM | 6.8 µM | 0.14 | – | inactive | – | – | – | –
9 | CC[Si](CC)(c1ccc(O)c(C)c1)c1ccc(OC[C@H](O)C(C)(C)C)c(C)c1 | 8.2 µM | > 10 µM | – | – | – | – | – | – | –
10 | CC[Si](CC)(c1ccc(OCC(=O)C(C)(C)C)c(C)c1)c1ccc(OCC(=O)C(C)(C)C)c(C)c1 | > 30 µM | 6.2 µM | > 4.8 | – | inactive | – | – | – | –
11 | CCC(CC)(c1ccc(OCC(=O)C(C)(C)C)c(C)c1)c1ccc(OCC2CO2)c(C)c1 (racemic) | 0.68 µM | > 10 µM | < 0.068 | – | inactive | – | – | – | –
12 | CCC(CC)(c1ccc(OCC(O)CO)c(C)c1)c1ccc(OCC(O)C(C)(C)C)c(C)c1 (mixture of isomers) [LG-190178] | 0.14 µM | > 10 µM | – | – | inactive | 0.03 µM | 0.02 µM | – | –
13 | CC(C)(O)C(=O)Nc1ccc([N+](=O)[O-])c(C(F)(F)F)c1 | inactive | – | – | – | – | – | – | – | –
14 | CC[Si](CC)(c1ccc(NC[C@@H](O)CO)c(C)c1)c1ccc(OCC(=O)C(C)(C)C)c(C)c1 | 7 µM | > 10 µM | – | – | – | – | – | – | –
15 | CC[Si](CC)(c1ccc(OCC(=O)C(C)(C)C)c(C)c1)c1ccc(OC[C@H](O)CO)c(C)c1 | 3.7 µM | 4 µM | 0.93 | – | – | – | – | – | inactive
16 | CC[Si](CC)(c1ccc(OC[C@H](O)CO)c(C)c1)c1ccc(OC[C@H](O)C(C)(C)C)c(C)c1 | 2.1 µM | 6.7 µM | 0.31 | – | – | – | – | – | –
